Activity calls are given as the source filed them. The calls are words filed in the database; no cut-off is given here.
Legend:
[1] = molecular target: T1, Monoglyceride lipase (Rattus norvegicus, UniProt Q8R431); assay: Inhibition of recombinant rat MGL expressed in human HeLa cells using 2-oleoylglycerol as substrate preincubated for 10 mins followed by substrate addition and measured after 10 mins by LC-MS analysis; assay type: cell-based
T1 sequence (Q8R431 whole entry): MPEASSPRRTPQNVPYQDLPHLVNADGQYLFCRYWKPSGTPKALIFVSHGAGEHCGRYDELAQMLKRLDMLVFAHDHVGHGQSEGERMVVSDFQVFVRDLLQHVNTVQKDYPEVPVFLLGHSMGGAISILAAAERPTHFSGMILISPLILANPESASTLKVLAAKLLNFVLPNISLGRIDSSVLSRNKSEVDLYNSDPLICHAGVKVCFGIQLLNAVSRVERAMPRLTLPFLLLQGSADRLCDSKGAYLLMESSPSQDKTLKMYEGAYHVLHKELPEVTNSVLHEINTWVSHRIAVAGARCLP

[2] = molecular target: Monoglyceride lipase (Rattus norvegicus, UniProt Q8R431, C208A); assay: Inhibition of recombinant rat MGL C208A mutant expressed in human HeLa cells using 2-oleoylglycerol as substrate preincubated for 10 mins followed by substrate addition and measured after 10 mins by LC-MS analysis; assay type: cell-based
[3] = molecular target: Monoglyceride lipase (Rattus norvegicus, UniProt Q8R431, C201A/C208A); assay: Inhibition of recombinant rat MGL C201A/C208A mutant expressed in human HeLa cells using 2-oleoylglycerol as substrate preincubated for 10 mins followed by substrate addition and measured after 10 mins by LC-MS analysis
[4] = molecular target: Monoglyceride lipase (Rattus norvegicus, UniProt Q8R431, C201A); assay: Inhibition of recombinant rat MGL C201A mutant expressed in human HeLa cells using 2-oleoylglycerol as substrate preincubated for 10 mins followed by substrate addition and measured after 10 mins by LC-MS analysis; assay type: cell-based
[5] = Drug metabolism in pH 7.4 phosphate buffered saline assessed as N-(2-phenylethyl)-2-[[2-(2-phenylethylcarbamoyl)phenyl]disulfanyl]benzamide formation at 100 uM measured after 60 mins in presence of N-(2-phenylethyl)-2-sulfanyl-benzamide by HR-MS analysis
Method in brief: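 Compound 100 μM final (from 10 mM DMSO stock, 1% DMSO) with GSH 200 μM final in 10 mM PBS pH 7.4 at 37 °C; species quantified at t = 60 min by LC/UV (210/254 nm) and HR-MS (Orbitrap, ESI); mean ± SEM, n = 3-4.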

[6] = system: Mus musculus; assay: In vivo inhibition of MGL in C57BL6 mouse assessed as increase in 2-AG level at 10 mg/kg, ip measured after 2 hrs by LC-MS/MS analysis; assay type: functional, organism-based
Method in brief: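 Adult male C57/BL6 mice, n=4 per group, single 10 mg/kg i.p. dose, saline vehicle; brains collected 2 h post-injection; lipids extracted from homogenate and 2-AG measured by LC-MS (triple quadrupole, ESI positive, isocratic C18); two-tailed t test or ANOVA with Dunnett's.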

[7] = Glutathione reactivity in pH 7.4 phosphate buffered saline assessed as GSH-adduct formation by measuring oxidized GSH level at 100 uM measured after 60 mins by HR-MS analysis; assay type: ADME; conditions: buffer, pH 7.4, 1 h
Method in brief: (§1)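 BTZ 100 µM final (from 10 mM DMSO stock, 1% DMSO final) with GSH 200 µM final in 10 mM PBS pH 7.4 at 37.0 °C; sampled at 60 min (steady state). GSH, GSSG and BTZ quantified by LC/UV (210 nm for GSH/GSSG, 254 nm for BTZ) against PBS standard curves; products identified by HR-MS (Orbitrap). Mean ± SEM, n = 3-4.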

[8] = Tmax in C57BL6 mouse plasma at 10 mg/kg, ip by LC-MS/MS analysis; assay type: ADME, organism-based
Method in brief: (§2)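 Adult male C57/BL6 mice, n=4 per group, single 10 mg/kg i.p. dose, saline vehicle. Plasma and brain collected at set times after injection. Brains homogenized in acetonitrile with 0.1% formic acid and passed through lipid-removal cartridges. Compound quantified by LC-MS/MS on C18 with formic acid water/methanol step gradient; LOQ 0.1 ng/mL, linear 0.1-100.0 ng/mL.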

[9] = Glutathione reactivity in pH 7.4 phosphate buffered saline assessed as GSH-adduct formation by measuring GSH level at 100 uM measured after 60 mins by HR-MS analysis; assay type: ADME; conditions: buffer, pH 7.4, 1 h; method in brief: as §1
[10] = system: N2a; assay: Protection against H2O2-induced toxicity in mouse Neuro2a cells assessed as reduction in LDH release at 1 uM preincubated for 30 mins followed by H2O2 challenge and measured after 24 hrs in presence of CB1 receptor antagonist rimonabant; assay type: functional, cell-based
Method in brief: (§3)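 Neuro-2a cells seeded 5×10^3/well, after 24 h pretreated with agents 30 min, then H2O2 300 µM for 24 h; LDH release into medium measured by absorbance with cytotoxicity detection kit; mean ± SEM; t test or one-way ANOVA with Dunnett's.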

[11] = Ratio of drug level in brain to plasma of C57BL6 mouse at 10 mg/kg, ip by LC-MS/MS analysis; assay type: ADME, organism-based; method in brief: as §2
[12] = system: N2a; assay: Protection against H2O2-induced toxicity in mouse Neuro2a cells assessed as reduction in LDH release at 1 uM preincubated for 30 mins followed by H2O2 challenge and measured after 24 hrs; assay type: functional, cell-based; method in brief: as §3
[13] = Glutathione reactivity in pH 7.4 phosphate buffered saline assessed as GSH-adduct formation by measuring parent compound level at 100 uM measured after 60 mins by HR-MS analysis; assay type: ADME; conditions: buffer, pH 7.4, 1 h, BLD = below limit of detection; method in brief: as §1
[14] = Tmax in C57BL6 mouse brain at 10 mg/kg, ip by LC-MS/MS analysis; assay type: ADME, organism-based; method in brief: as §2

Sequence of Monoglyceride lipase (Rattus norvegicus, UniProt Q8R431, C208A) (Q8R431 whole entry C208A): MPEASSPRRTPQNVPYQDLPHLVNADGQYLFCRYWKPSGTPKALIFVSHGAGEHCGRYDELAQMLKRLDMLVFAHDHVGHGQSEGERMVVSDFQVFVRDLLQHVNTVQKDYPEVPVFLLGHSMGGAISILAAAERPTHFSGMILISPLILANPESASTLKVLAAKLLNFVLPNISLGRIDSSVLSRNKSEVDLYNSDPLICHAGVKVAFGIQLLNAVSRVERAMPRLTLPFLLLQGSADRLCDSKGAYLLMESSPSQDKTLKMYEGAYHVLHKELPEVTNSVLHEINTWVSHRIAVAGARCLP
Sequence of Monoglyceride lipase (Rattus norvegicus, UniProt Q8R431, C201A/C208A) (Q8R431 whole entry C201A/C208A): as the sequence (Q8R431 whole entry C208A) above, with C201A counted along it
Sequence of Monoglyceride lipase (Rattus norvegicus, UniProt Q8R431, C201A) (Q8R431 whole entry C201A): as the sequence (Q8R431 whole entry C208A) above, with C201A, A208C counted along it

COC(=O)c1ccc(CNn2sc3ccccc3c2=O)cc1
IC50 [1]: 0.0939 µM

O=c1c2cc([N+](=O)[O-])ccc2sn1CCc1ccccc1
IC50 [1]: 0.163 µM

O=c1c2ccc([N+](=O)[O-])cc2sn1CCc1ccccc1
IC50 [1]: 0.238 µM

O=c1c2ccccc2sn1NCCCCCNn1sc2ccccc2c1=O
IC50 [2]: 0.22 µM | IC50 [3]: 1.46 µM | IC50 [4]: 0.23 µM | IC50 [1]: 0.0115 µM

O=c1c2ccccc2sn1CCc1ccccc1
Drug metabolism [5]: Metabolite detected | inhibition [6]: Active | Activity [7]: 61.8% | Tmax [8]: 15 min | Activity [9]: 73.4 µM | Activity [10]: inactive | BPR [11]: 4.5% | Activity [12]: Active | Activity [13]: Bld | Tmax [14]: 15 min

O=c1ccsn1CCc1ccccc1
IC50 [1]: 0.759 µM

O=c1c2cc(O)ccc2sn1CCc1ccccc1
IC50 [1]: 0.135 µM

O=c1c2ccc(O)cc2sn1CCc1ccccc1
IC50 [1]: 2.55 µM

O=c1[nH]sc2ccccc12
IC50 [1]: 0.306 µM

O=c1c2ccccc2sn1C1CCCCC1
IC50 [1]: 0.0555 µM

Cc1cccc2c(=O)n(CCc3ccccc3)sc12
IC50 [1]: 13.1 µM

O=C(Oc1ccc([N+](=O)[O-])cc1)N1CCC(C(O)(c2ccc3c(c2)OCO3)c2ccc3c(c2)OCO3)CC1
Activity [10]: inactive | Activity [12]: Active

Cn1sc2ccccc2c1=O
IC50 [1]: 0.0595 µM

O=c1c2ccccc2sn1CCc1ccc2ccccc2c1
IC50 [1]: 0.0542 µM

O=c1c2ccccc2sn1NCc1ccccc1
IC50 [2]: 0.0449 µM | IC50 [3]: 0.782 µM | IC50 [4]: 0.0544 µM | IC50 [1]: 0.0195 µM

COc1ccc2c(=O)n(CCc3ccccc3)sc2c1
IC50 [1]: 0.512 µM

O=c1c2ccccc2sn1NCc1ccc(-c2ccccc2)cc1
IC50 [1]: 0.322 µM

O=c1c2ccccc2sn1NCCCCCCNn1sc2ccccc2c1=O
IC50 [2]: 0.0827 µM | IC50 [3]: 2.08 µM | IC50 [4]: 0.114 µM | IC50 [1]: 0.0168 µM

O=c1c2ccccc2sn1CCCCCCN1CCCCC1
IC50 [1]: 0.195 µM

O=c1c2ccccc2sn1CCc1cccc2ccccc12
IC50 [1]: 0.0218 µM

COc1ccc2sn(CCc3ccccc3)c(=O)c2c1
IC50 [1]: 0.568 µM

CN(Cc1ccccc1)n1sc2ccccc2c1=O
IC50 [1]: 0.189 µM

O=C(O)c1ccc(CNn2sc3ccccc3c2=O)cc1
IC50 [1]: 0.278 µM

— ChEMBL document CHEMBL4354821, “Benzisothiazolinone Derivatives as Potent Allosteric Monoacylglycerol Lipase Inhibitors That Functionally Mimic Sulfenylation of Regulatory Cysteines” (J Med Chem, 2020)
